In ChEMBL document CHEMBL4610117 (J Med Chem, 2020):
The source made the active and inactive calls. The rule behind the calls is not given here.

Experiments:
[1] = Clearance in rat liver microsomes at 1 uM measured after 2 to 60 mins in presence of NADP by LC-MS/MS analysis; assay type: ADME, Microsome
[2] = Clearance in Wistar rat at 0.3 to 0.5 mg/kg, iv administered as bolus dose by LC-MS/MS analysis; assay type: ADME, organism-based; settings: in vivo
[3] = Volume of distribution at steady state in Wistar rat at 0.3 to 0.5 mg/kg, iv administered as bolus dose by LC-MS/MS analysis; assay type: ADME, organism-based; settings: in vivo, read-out: Vdss
[4] = Oral bioavailability in Wistar rat at 0.6 to 1 mg/kg by LC-MS/MS analysis; assay type: ADME, organism-based; settings: in vivo
[5] = Inhibition of PI3K/AKT/mTOR signaling pathway in human MCF7 cells assessed as reduction in AKT phosphorylation at Ser473 residues measured after 30 mins by HTRF assay; settings: MCF7, 0.5 h
[6] = target: DNA-dependent protein kinase catalytic subunit (Homo sapiens, UniProt P78527); experiment: Inhibition of DNA-PK (unknown origin)
[7] = target: Serine-protein kinase ATM (Homo sapiens, UniProt Q13315); experiment: Inhibition of N-terminally FLAG-tagged recombinant full-length ATM (unknown origin) expressed in […] cells using biotin-PEG2-SVEPPLSQETFSD as substrate preincubated for 15 mins followed by substrate addition and measured after 90 mins by TR-FRET assay
Summary of the method: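 Full-length N-terminal FLAG ATM from HEK293-6E, anti-FLAG purified, typically 15 nM. Compound was pre-bound 15 min at 22 °C in HEPES pH 7.0 buffer with MgCl2, KCl, DTT, BSA and Igepal. The reaction ran with 10 μM ATP and 1 μM peptide (final) for 90 min at 22 °C and was stopped with EDTA, streptavidin-XL665 and Eu anti-phospho-p53(Ser15). […] 11 concentrations, 20 μM–0.07 nM, in duplicate.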

[8] = target: Phosphatidylinositol 4,5-bisphosphate 3-kinase catalytic subunit beta isoform (Homo sapiens, UniProt P42338); experiment: Inhibition of PI3Kbeta (unknown origin)
[9] = target: Serine/threonine-protein kinase mTOR (Homo sapiens, UniProt P42345); experiment: Binding affinity to wild-type human partial length mTOR (L1382 to W2549 residues) expressed in mammalian expression system by Kinomescan method
[10] = target: Serine/threonine-protein kinase RIO2 (Homo sapiens, UniProt Q9BVS4); experiment: Binding affinity to wild-type human partial length RIOK2 (M1 to D313 residues) expressed in mammalian expression system by Kinomescan method
[11] = Maximum oral bioavailability in mouse liver microsomes based well stirred liver model at 1 uM measured after 2 to 60 mins in presence of NADP by LC-MS/MS analysis; assay type: ADME, Microsome; settings: read-out: Fmax
[12] = Maximum oral bioavailability in dog liver microsomes based well stirred liver model at 1 uM measured after 2 to 60 mins in presence of NADP by LC-MS/MS analysis; assay type: ADME, Canis lupus familiaris, Microsome; settings: read-out: Fmax
[13] = Protein binding in human plasma assessed as unbound fraction at 3 uM measured after 7 hrs by LC-MS/MS analysis; assay type: ADME, cell-free
[14] = Volume of distribution at steady state in NMRI mouse at 0.3 to 0.5 mg/kg, iv administered as bolus dose by LC-MS/MS analysis; assay type: ADME, organism-based; settings: in vivo
[15] = Apparent half life in NMRI mouse at 0.3 to 0.5 mg/kg, iv administered as bolus dose by LC-MS/MS analysis; assay type: ADME, organism-based; settings: in vivo
[16] = Apparent half life in Beagle dog at 0.3 to 0.5 mg/kg, iv administered as bolus dose by LC-MS/MS analysis; assay type: ADME, organism-based, Canis lupus familiaris; settings: in vivo, read-out: t1/2(app) (converted)
[17] = Oral bioavailability in Beagle dog at 0.6 to 1 mg/kg by LC-MS/MS analysis; assay type: ADME, organism-based, Canis lupus familiaris; settings: in vivo
SU-DHL-8 = experiment: Antitumor activity against human SUDHL8 cells harboring ATM K1964E mutant xenografted in CB-17 mouse assessed as tumor growth at 50 mg/kg, po bid dosed every 3 days followed by 4 days interval relative to control; assay type: functional
Summary of the method: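 SU-DHL-8 (ATM K1964E) GCB-DLBCL cell line-derived xenograft in female C.B-17 SCID mice, n = 9/group. Oral dosing at 50 mg/kg b.i.d. on an intermittent schedule of 3 days on/4 days off. Treatment-to-control (T/C) ratio versus vehicle.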

[18] = target: T1, Serine/threonine-protein kinase ATR (Homo sapiens, UniProt Q13535); experiment: In vivo inhibition of ATR in human SUDHL8 cells harboring ATM K1964E mutant xenografted CB-17 mouse assessed as reduction in ATR phosphorylation at 50 mg/kg, po bid dosed every 3 days followed by 4 days interval; assay type: functional, organism-based
[19] = target: T1, Serine/threonine-protein kinase ATR; experiment: In vivo inhibition of ATR in human SUDHL8 cells harboring ATM K1964E mutant xenografted CB-17 mouse assessed as change in pH2AX level at 50 mg/kg, po bid dosed every 3 days followed by 4 days interval; assay type: functional, organism-based
[20] = Toxicity in NOD/SCID mouse xenografted with human CR5038 cells assessed as body weight loss at 20 mg/kg, po qd dosed every 2 days followed by 5 days interval measured on day 11 to 14 and 28 to 31 in presence of carboplatin relative to control; assay type: organism-based; settings: in vivo
[21] = Toxicity in NOD/SCID mouse xenografted with human CR5038 cells assessed as body weight loss at 20 mg/kg, po qd dosed every 2 days followed by 5 days for 2 weeks and subsequent dosing at 10 mg/kg interval measured on day 11 to 14 and 28 to 31 in presence of carboplatin relative to control; assay type: organism-based; settings: in vivo
SUM149PT = experiment: Antitumor activity against human SUM149 cells xenografted in nude mouse assessed as tumor growth at 20 mg/kg, po bid dosed every 3 days followed by 4 days interval in presence of olaparib relative to control; assay type: functional
Summary of the method: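 SUM149 human TNBC xenograft in nude mice, n = 10/group. Oral 20 mg/kg b.i.d., 3 days on/4 days off, combined with olaparib 50 mg/kg q.d. i.p. T/C ratio versus vehicle and the monotherapies; body weight loss was monitored.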

T1 sequence (Q13535 whole entry, looked up): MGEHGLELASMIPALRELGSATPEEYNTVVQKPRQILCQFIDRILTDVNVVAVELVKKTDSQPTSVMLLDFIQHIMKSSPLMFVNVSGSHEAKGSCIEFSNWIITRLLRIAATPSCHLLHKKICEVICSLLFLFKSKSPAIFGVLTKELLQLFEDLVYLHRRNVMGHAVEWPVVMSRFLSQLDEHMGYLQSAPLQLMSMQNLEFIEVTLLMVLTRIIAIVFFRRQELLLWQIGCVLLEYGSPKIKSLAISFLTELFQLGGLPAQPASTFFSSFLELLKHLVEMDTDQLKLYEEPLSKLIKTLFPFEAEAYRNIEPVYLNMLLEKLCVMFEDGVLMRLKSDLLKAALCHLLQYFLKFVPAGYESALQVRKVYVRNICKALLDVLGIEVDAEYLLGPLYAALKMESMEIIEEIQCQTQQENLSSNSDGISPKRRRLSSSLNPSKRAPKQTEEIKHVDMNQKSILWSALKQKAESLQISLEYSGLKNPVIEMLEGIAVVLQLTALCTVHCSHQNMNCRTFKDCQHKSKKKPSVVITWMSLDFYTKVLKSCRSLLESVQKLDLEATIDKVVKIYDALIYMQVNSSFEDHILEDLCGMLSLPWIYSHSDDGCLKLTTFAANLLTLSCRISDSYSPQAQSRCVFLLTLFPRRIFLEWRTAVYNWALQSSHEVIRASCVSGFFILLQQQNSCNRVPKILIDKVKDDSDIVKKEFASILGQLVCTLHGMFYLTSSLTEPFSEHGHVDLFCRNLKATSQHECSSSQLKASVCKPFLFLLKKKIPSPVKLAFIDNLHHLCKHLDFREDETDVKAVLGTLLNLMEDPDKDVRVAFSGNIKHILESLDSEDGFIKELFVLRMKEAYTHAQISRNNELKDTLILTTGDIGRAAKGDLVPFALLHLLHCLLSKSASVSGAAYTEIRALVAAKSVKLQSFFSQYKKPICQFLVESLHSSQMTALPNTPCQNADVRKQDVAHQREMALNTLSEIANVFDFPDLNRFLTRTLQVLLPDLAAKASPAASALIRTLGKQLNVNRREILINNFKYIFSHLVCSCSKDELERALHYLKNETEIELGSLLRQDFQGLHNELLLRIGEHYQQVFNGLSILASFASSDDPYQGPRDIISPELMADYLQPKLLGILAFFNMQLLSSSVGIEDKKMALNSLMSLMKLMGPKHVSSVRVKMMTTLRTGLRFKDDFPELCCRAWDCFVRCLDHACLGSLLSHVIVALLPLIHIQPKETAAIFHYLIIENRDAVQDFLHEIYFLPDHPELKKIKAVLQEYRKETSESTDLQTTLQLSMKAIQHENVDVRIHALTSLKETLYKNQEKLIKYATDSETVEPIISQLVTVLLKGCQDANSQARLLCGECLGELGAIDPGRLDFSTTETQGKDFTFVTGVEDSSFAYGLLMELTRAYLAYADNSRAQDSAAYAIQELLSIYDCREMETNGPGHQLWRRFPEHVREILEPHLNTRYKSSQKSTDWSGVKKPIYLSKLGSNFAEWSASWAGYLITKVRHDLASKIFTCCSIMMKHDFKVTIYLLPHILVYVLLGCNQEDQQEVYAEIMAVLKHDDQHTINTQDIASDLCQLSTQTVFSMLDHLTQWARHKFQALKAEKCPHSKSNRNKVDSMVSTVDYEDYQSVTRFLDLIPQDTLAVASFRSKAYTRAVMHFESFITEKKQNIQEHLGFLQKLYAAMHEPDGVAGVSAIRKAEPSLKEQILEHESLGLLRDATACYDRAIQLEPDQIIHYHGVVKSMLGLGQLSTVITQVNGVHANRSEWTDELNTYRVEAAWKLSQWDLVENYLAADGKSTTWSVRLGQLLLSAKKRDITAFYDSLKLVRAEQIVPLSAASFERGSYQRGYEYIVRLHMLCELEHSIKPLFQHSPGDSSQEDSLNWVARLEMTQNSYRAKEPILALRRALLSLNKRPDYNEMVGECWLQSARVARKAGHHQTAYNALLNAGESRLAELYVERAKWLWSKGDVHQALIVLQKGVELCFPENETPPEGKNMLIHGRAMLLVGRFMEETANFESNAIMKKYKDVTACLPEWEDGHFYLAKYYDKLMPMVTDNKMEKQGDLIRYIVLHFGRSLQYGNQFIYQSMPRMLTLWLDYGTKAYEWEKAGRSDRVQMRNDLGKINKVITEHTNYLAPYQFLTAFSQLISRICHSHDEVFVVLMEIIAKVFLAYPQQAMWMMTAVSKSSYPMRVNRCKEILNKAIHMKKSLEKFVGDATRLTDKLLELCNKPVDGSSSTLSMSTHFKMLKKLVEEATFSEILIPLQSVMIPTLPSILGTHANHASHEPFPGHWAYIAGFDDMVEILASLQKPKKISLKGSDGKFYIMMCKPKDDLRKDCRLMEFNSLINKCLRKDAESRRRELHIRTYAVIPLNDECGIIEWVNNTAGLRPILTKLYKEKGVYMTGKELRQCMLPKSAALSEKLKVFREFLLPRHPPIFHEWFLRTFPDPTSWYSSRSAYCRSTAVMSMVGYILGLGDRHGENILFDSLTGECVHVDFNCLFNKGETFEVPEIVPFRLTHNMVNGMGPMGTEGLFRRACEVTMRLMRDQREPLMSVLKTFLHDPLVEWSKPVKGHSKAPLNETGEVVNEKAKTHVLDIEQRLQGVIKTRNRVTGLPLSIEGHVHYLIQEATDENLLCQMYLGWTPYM
Phosphatidylinositol 4,5-bisphosphate 3-kinase catalytic subunit beta isoform, sequence (P42338 whole entry, the tested form may be a part, canonical isoform): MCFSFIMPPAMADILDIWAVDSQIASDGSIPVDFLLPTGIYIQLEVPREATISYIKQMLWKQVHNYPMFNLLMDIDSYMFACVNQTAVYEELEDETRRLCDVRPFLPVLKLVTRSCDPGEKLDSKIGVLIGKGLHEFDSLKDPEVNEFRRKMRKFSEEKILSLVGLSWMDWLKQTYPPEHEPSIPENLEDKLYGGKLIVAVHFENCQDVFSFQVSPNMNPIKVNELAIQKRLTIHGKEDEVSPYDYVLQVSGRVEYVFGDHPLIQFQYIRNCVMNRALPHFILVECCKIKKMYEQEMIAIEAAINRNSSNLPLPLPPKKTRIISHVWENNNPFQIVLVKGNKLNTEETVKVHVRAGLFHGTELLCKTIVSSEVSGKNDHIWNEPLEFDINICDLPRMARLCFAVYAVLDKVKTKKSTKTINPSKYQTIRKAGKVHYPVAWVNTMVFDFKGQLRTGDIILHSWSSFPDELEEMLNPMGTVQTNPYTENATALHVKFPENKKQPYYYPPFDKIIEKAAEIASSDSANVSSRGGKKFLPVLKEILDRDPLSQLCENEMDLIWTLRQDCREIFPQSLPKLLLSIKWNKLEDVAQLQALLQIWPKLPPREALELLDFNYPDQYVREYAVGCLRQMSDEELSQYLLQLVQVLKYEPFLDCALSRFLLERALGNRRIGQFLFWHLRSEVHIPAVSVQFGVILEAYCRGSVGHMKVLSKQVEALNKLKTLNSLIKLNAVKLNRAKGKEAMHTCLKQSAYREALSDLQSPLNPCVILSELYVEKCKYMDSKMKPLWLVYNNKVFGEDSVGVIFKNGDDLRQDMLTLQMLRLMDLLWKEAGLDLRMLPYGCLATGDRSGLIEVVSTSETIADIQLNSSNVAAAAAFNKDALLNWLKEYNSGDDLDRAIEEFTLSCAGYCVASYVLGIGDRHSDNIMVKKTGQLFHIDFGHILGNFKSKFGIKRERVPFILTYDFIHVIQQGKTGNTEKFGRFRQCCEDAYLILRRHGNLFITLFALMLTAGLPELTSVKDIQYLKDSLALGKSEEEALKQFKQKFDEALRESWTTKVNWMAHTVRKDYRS
Serine/threonine-protein kinase RIO2, sequence (Q9BVS4 whole entry, the tested form may be a part): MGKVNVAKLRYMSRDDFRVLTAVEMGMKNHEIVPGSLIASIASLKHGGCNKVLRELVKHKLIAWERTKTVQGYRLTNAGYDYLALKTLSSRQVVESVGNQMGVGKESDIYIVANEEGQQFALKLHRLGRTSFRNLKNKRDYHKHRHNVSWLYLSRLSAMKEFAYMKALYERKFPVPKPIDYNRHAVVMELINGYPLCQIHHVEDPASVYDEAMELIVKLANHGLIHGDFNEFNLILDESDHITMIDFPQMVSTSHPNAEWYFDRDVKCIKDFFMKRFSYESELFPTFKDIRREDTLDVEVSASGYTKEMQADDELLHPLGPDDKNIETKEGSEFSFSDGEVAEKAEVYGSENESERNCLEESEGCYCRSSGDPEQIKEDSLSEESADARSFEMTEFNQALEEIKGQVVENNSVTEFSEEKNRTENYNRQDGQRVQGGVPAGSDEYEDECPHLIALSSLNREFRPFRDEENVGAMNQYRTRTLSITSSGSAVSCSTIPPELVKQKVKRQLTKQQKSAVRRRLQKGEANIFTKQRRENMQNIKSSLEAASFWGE

What does the source list for `C[C@@H]1COCCN1c1cc(-c2ccnn2C)c2ccnc(-c3ccn[nH]3)c2n1` [ELIMUSERTIB]?
CLH [1]: 8.67 mL/min/kg; clearance [2]: 20 mL/min/kg; Vd [3]: 1.7 L/kg; bioavailability [4]: 87%; IC50 [5]: 35 nM; IC50 [6]: 332 nM; IC50 [7]: 1420 nM; IC50 [8]: 3270 nM; Kd [9]: 24 nM; Kd [10]: 660 nM; Fh at 1 µM [11]: 44%; Fh at 1 µM [12]: 54%; fraction unbound at 7 h, 3 µM [13]: 0.03; Vdss [14]: 8.8 L/kg; t1/2(app) [15]: 0.17 h; half-life [16]: 1 h; bioavailability [17]: 51%; T/C (SU-DHL-8): -0.03; inhibition [18]: Active; inhibition [19]: Active; Activity [20]: 11 to 15%; Activity [21]: < 10%; T/C (SUM149PT): -0.06
